A value given as a limit tells only on which side of the number the result lay.

In one test the test system is Staphylococcus aureus. Put plainly: Antibacterial activity against Staphylococcus aureus assessed as inhibition of microbial growth incubated for 18 to 22 hrs by broth microdilution method. Format: functional. The method, boiled down: (§1)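 Broth microdilution in Mueller-Hinton II broth following NCCLS recommendations; compounds dissolved in DMSO.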
For another test, the system named is Staphylococcus warneri. Put plainly: Antibacterial activity against Staphylococcus warneri assessed as inhibition of microbial growth incubated for 18 to 22 hrs by broth microdilution method. Type of test: functional. The method, boiled down: as §1
The next test relates to Enterococcus faecalis. Put plainly: Antibacterial activity against Streptococcus faecalis assessed as inhibition of microbial growth incubated for 18 to 22 hrs by broth microdilution method. Type of test: functional. An outline of the steps: as §1
A further test deals with Escherichia coli. Put plainly: Antibacterial activity against Escherichia coli assessed as inhibition of microbial growth incubated for 18 to 22 hrs by broth microdilution method. Type of test: functional. An outline of the steps:
as §1

Another test deals with Proteus mirabilis. Briefly: Antibacterial activity against Proteus mirabilis assessed as inhibition of microbial growth incubated for 18 to 22 hrs by broth microdilution method. Format: functional. The method, boiled down: as §1
The test system of another test is Enterobacter. Put plainly: Antibacterial activity against Enterobacter spp. assessed as inhibition of microbial growth incubated for 18 to 22 hrs by broth microdilution method. Format: functional. An outline of the steps: as §1
The test system of another test is Klebsiella oxytoca. Put plainly: Antibacterial activity against Klebsiella oxytoca assessed as inhibition of microbial growth incubated for 18 to 22 hrs by broth microdilution method. Type of test: functional. An outline of the steps:
as §1

The test system of another test is Candida albicans. Put plainly: Antifungal activity against Candida albicans clinical isolates assessed as inhibition of microbial growth incubated for 24 hrs by broth microdilution method. Type of test: functional. The method, boiled down:
(§2)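 Twenty-two clinical Candida isolates (8 C. albicans, 4 C. glabrata, 3 C. tropicalis, 3 C. krusei, 2 C. parapsilosis, 2 C. sake) were identified by colony morphology and biochemistry and subcultured at 35 °C for purity. Compounds were dissolved in DMSO and tested by broth microdilution in Sabouraud dextrose broth per NCCLS/CLSI/EUCAST guidance. Values are geometric mean MIC per species (µg/mL).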

The next test concerns Nakaseomyces glabratus. Briefly: Antifungal activity against Candida glabrata clinical isolates assessed as inhibition of microbial growth incubated for 24 hrs by broth microdilution method. Format: functional. The method, boiled down: as §2
In another test the test system is Candida tropicalis. Put plainly: Antifungal activity against Candida tropicalis clinical isolates assessed as inhibition of microbial growth incubated for 24 hrs by broth microdilution method. Format: functional. The method, boiled down: as §2
The subject of the next test is Pichia kudriavzevii. Briefly: Antifungal activity against Candida krusei clinical isolates assessed as inhibition of microbial growth incubated for 24 hrs by broth microdilution method. Format: functional. An outline of the steps:
as §2

The next test relates to Candida parapsilosis. Briefly: Antifungal activity against Candida parapsilosis clinical isolates assessed as inhibition of microbial growth incubated for 24 hrs by broth microdilution method. Format: functional. The conditions noted are these: Lodderomyces parapsilosis. An outline of the steps: as §2
A further test concerns [Candida] sake. Briefly: Antifungal activity against Candida sake clinical isolates assessed as inhibition of microbial growth incubated for 24 hrs by broth microdilution method. Type of test: functional. The conditions noted are these: Fermentozyma sake. An outline of the steps: as §2
The test system of test [1] is Streptococcus alpha-hemolyticus (Streptococcus sp.). Briefly: Antibacterial activity against Streptococcus Streptococcus alpha hemolyticus assessed as inhibition of microbial growth incubated for 18 to 22 hrs by broth microdilution method.

As to `CC/C(C)=N\N=C1/NC(=O)CS1`, the MIC with Staphylococcus aureus, in the test on Staphylococcus warneri, with Enterococcus faecalis, in the test on Escherichia coli, with Proteus mirabilis and in the test on Enterobacter was at least 256 µg/mL in each case. Moreover, the MIC is at least 256 µg/mL in the test on Klebsiella oxytoca; 8 µg/mL with Candida albicans; 2 µg/mL with Nakaseomyces glabratus; 2 µg/mL in the test on Candida tropicalis; 2 µg/mL in the test with Pichia kudriavzevii; 2 µg/mL in the test on Candida parapsilosis. Also, the MIC in test [Candida] sake was 2 µg/mL; in test [1] it was at least 256 µg/mL.
For `CC(C)=C/C(C)=N\N=C1/NC(=O)CS1`, the MIC in the test with Staphylococcus aureus, in the test with Staphylococcus warneri, in the test on Enterococcus faecalis, with Escherichia coli, with Proteus mirabilis and with Enterobacter was at least 256 µg/mL each time. In addition, the MIC in the test with Klebsiella oxytoca was at least 256 µg/mL; with Candida albicans it was 2 µg/mL; with Nakaseomyces glabratus, 2 µg/mL; in the test with Candida tropicalis, 8 µg/mL; in the test with Pichia kudriavzevii it was 2 µg/mL; with Candida parapsilosis, 2 µg/mL. The MIC in [Candida] sake was 4 µg/mL; in [1], at least 256 µg/mL.
Turning to `C=CCC/C(C)=N\N=C1/NC(=O)CS1`, the minimal inhibitory concentration (MIC) with Staphylococcus aureus, with Staphylococcus warneri, in the test with Enterococcus faecalis, in the test with Escherichia coli, in the test with Proteus mirabilis and with Enterobacter was at least 256 µg/mL each time. The MIC with Klebsiella oxytoca was at least 256 µg/mL; in the test on Candida albicans, 2 µg/mL; in the test with Nakaseomyces glabratus, 2 µg/mL; in the test with Candida tropicalis, 2 µg/mL; in the test with Pichia kudriavzevii, 2 µg/mL; in the test on Candida parapsilosis it was 2 µg/mL. Moreover, the results for the MIC in test [Candida] sake and in test [1] were 4 µg/mL and at least 256 µg/mL, respectively.
`C/C(CC(C)C)=N/N=C1\NC(=O)CS1`: the MIC in the test on Staphylococcus aureus, with Staphylococcus warneri, with Enterococcus faecalis, in the test on Escherichia coli, in the test on Proteus mirabilis and in the test on Enterobacter was at least 256 µg/mL in each case. Further, the MIC is at least 256 µg/mL with Klebsiella oxytoca; 2 µg/mL in the test on Candida albicans; 2 µg/mL in the test on Nakaseomyces glabratus; 2 µg/mL in the test with Candida tropicalis; 2 µg/mL in the test with Pichia kudriavzevii; 2 µg/mL in the test on Candida parapsilosis. Also, the MIC in test [Candida] sake is 2 µg/mL; in test [1], at least 256 µg/mL.
Turning to `CCCCCC/C(C)=N\N=C1/NC(=O)CS1`, the MIC in the test with Staphylococcus aureus, in the test on Staphylococcus warneri, with Enterococcus faecalis, with Escherichia coli, in the test on Proteus mirabilis and in the test on Enterobacter was at least 256 µg/mL in each case. Further, the MIC with Klebsiella oxytoca was at least 256 µg/mL; with Candida albicans, 2 µg/mL; in the test with Nakaseomyces glabratus it was 2 µg/mL; with Candida tropicalis, 2 µg/mL; with Pichia kudriavzevii it was 16 µg/mL; with Candida parapsilosis it was 16 µg/mL. Further, the MIC is 16 µg/mL in [Candida] sake and at least 256 µg/mL in [1].
In the case of `C/C(=N/N=C1/SCC(=O)N1Cc1ccccc1)c1ccc2ccccc2c1`, the minimal inhibitory concentration (MIC) with Staphylococcus aureus, in the test with Staphylococcus warneri, in the test on Enterococcus faecalis, in the test with Escherichia coli, with Proteus mirabilis and in the test with Enterobacter was at least 256 µg/mL throughout. In addition, the MIC in the test on Klebsiella oxytoca is at least 256 µg/mL; with Candida albicans it was 8 µg/mL; with Nakaseomyces glabratus it was 16 µg/mL; with Candida tropicalis, 256 µg/mL; in the test on Pichia kudriavzevii, 16 µg/mL; in the test on Candida parapsilosis, 16 µg/mL. Further, the MIC in [Candida] sake is 16 µg/mL.
Turning to `CC(=O)c1ccc(/C(C)=N\N=C2\SCC(=O)N2Cc2ccccc2)cc1`, the MIC in the test with Staphylococcus aureus, in the test on Staphylococcus warneri, in the test with Enterococcus faecalis, in the test with Escherichia coli, in the test on Proteus mirabilis and with Enterobacter was at least 256 µg/mL each time. Further, the MIC in the test with Klebsiella oxytoca is at least 256 µg/mL; in the test with Candida albicans, 8 µg/mL; with Nakaseomyces glabratus, 2 µg/mL; in the test on Candida tropicalis, 32 µg/mL; in the test on Pichia kudriavzevii it was 8 µg/mL; in the test on Candida parapsilosis it was 32 µg/mL. In addition, the MIC in test [Candida] sake is 8 µg/mL.
Consider `C/C(=N/N=C1/SCC(=O)N1Cc1ccccc1)c1ccc(/C(C)=N\N=C2\SCC(=O)N2Cc2ccccc2)cc1`, for which the MIC with Staphylococcus aureus, in the test on Staphylococcus warneri, with Enterococcus faecalis, in the test on Escherichia coli, in the test on Proteus mirabilis and with Enterobacter was at least 256 µg/mL in each case. For the same compound, the MIC with Klebsiella oxytoca was at least 256 µg/mL; with Candida albicans, 8 µg/mL; with Nakaseomyces glabratus, 2 µg/mL; with Candida tropicalis, 32 µg/mL; in the test with Pichia kudriavzevii it was 8 µg/mL; in the test with Candida parapsilosis, 32 µg/mL. Moreover, in test [Candida] sake, the MIC came to 8 µg/mL.
For the compound `CCC/C(CC)=N\N=C1/NC(=O)CS1`, the MIC in the test on Staphylococcus aureus, in the test on Staphylococcus warneri, in the test on Enterococcus faecalis, in the test on Escherichia coli, in the test with Proteus mirabilis and in the test on Enterobacter was at least 256 µg/mL throughout. The MIC in the test on Klebsiella oxytoca was at least 256 µg/mL; with Candida albicans, 2 µg/mL; with Nakaseomyces glabratus, 2 µg/mL; with Candida tropicalis, 16 µg/mL; in the test with Pichia kudriavzevii, 2 µg/mL; with Candida parapsilosis, 4 µg/mL. Besides, the results for the MIC in test [Candida] sake and in test [1] were 2 µg/mL and at least 256 µg/mL, respectively.
Take `C/C(=N/N=C1/SCC(=O)N1Cc1ccccc1)c1ccc2ccc3ccccc3c2c1`: the MIC in the test on Staphylococcus aureus, with Staphylococcus warneri, with Enterococcus faecalis, in the test on Escherichia coli, with Proteus mirabilis and with Enterobacter was at least 256 µg/mL each time. For the same compound, the MIC is at least 256 µg/mL with Klebsiella oxytoca; 2 µg/mL with Candida albicans; 2 µg/mL in the test on Nakaseomyces glabratus; 2 µg/mL in the test with Candida tropicalis; 4 µg/mL in the test on Pichia kudriavzevii; 2 µg/mL with Candida parapsilosis. Moreover, the MIC in test [Candida] sake amounted to 8 µg/mL.
For the compound `C/C(=N/N=C1\NC(=O)CS1)C1CC1`, the MIC with Staphylococcus aureus, with Staphylococcus warneri, in the test on Enterococcus faecalis, in the test with Escherichia coli, with Proteus mirabilis and with Enterobacter was at least 256 µg/mL in each case. For the same compound, the MIC in the test on Klebsiella oxytoca was at least 256 µg/mL; in the test with Candida albicans, 2 µg/mL; with Nakaseomyces glabratus, 2 µg/mL; with Candida tropicalis, 32 µg/mL; in the test with Pichia kudriavzevii it was 2 µg/mL; in the test with Candida parapsilosis it was 4 µg/mL. In addition, the MIC in test [Candida] sake is 2 µg/mL; in test [1] it was at least 256 µg/mL.
For `C/C(=N/N=C1/SCC(=O)N1Cc1ccccc1)c1ccc2c(c1)OCCO2`, the MIC with Staphylococcus aureus, with Staphylococcus warneri, in the test with Enterococcus faecalis, in the test on Escherichia coli, with Proteus mirabilis and with Enterobacter was at least 256 µg/mL throughout. The MIC in the test with Klebsiella oxytoca is at least 256 µg/mL; in the test with Candida albicans, 2 µg/mL; in the test with Nakaseomyces glabratus, 8 µg/mL; in the test on Candida tropicalis, 2 µg/mL; in the test with Pichia kudriavzevii, 4 µg/mL; in the test with Candida parapsilosis it was 2 µg/mL. In addition, the MIC in test [Candida] sake was 8 µg/mL.
On to `C/C(=N/N=C1/SCC(=O)N1Cc1ccccc1)c1cc2ccccc2oc1=O`, for which the MIC in the test with Staphylococcus aureus, in the test with Staphylococcus warneri, with Enterococcus faecalis, in the test with Escherichia coli, in the test with Proteus mirabilis and with Enterobacter was at least 256 µg/mL throughout. Besides, the MIC with Klebsiella oxytoca is at least 256 µg/mL; in the test with Candida albicans it was 256 µg/mL; with Nakaseomyces glabratus, 32 µg/mL; in the test on Candida tropicalis it was 256 µg/mL; in the test on Pichia kudriavzevii, 128 µg/mL; with Candida parapsilosis, 128 µg/mL. Moreover, the MIC in test [Candida] sake amounted to 128 µg/mL.
`CCCC/C(C)=N\N=C1/NC(=O)CS1`: the MIC in the test on Staphylococcus aureus, with Staphylococcus warneri, with Enterococcus faecalis, with Escherichia coli, with Proteus mirabilis and in the test with Enterobacter was at least 256 µg/mL in each case. The MIC in the test with Klebsiella oxytoca was at least 256 µg/mL; in the test with Candida albicans, 2 µg/mL; in the test on Nakaseomyces glabratus it was 2 µg/mL; in the test with Candida tropicalis, 32 µg/mL; in the test on Pichia kudriavzevii, 2 µg/mL; in the test with Candida parapsilosis, 4 µg/mL. Further, the MIC in test [Candida] sake was 2 µg/mL; in test [1], at least 256 µg/mL.
Consider `CC(C)(O/N=C(\C(=O)N[C@@H]1C(=O)N2C(C(=O)[O-])=C(C[n+]3ccccc3)CS[C@H]12)c1csc(N)n1)C(=O)O` [CEFTAZIDIME], for which the MIC in the test with Staphylococcus aureus, with Staphylococcus warneri, in the test with Enterococcus faecalis, in the test on Escherichia coli, in the test with Proteus mirabilis and in the test on Enterobacter was 8 µg/mL throughout. The MIC (in the test on Klebsiella oxytoca; in [1]) was 8 µg/mL throughout.

The record behind these values is ChEMBL document CHEMBL4190362, “Synthesis, biological evaluation and quantitative structure-active relationships of 1,3-thiazolidin-4-one derivatives. A promising chemical scaffold endowed with high antifungal potency and low cytotoxicity” (Eur J Med Chem, 2017).
